Dynein cargo inh: blocks dynein driven cargo transport along microtubules | hit rate 0.47% among 220,000 | 3617.4 mouse cells, GR-EGFP nuclear translocation imaging; test concentration mostly 20 µM; stimulated with dexamethasone, 1 µM; active compounds read low | AID 1381 | z-score, hits read low;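 active = plate z-score of nuclear minus cytoplasmic receptor signal below a set negative limit, without overly bright fluorescence or cell loss, cut at about -3.5 in these data, passing the limit was not always enough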;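 note: z-score of nuclear minus cytoplasmic ring GR-EGFP intensity difference per well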
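Buffer or medium – tet-free medium with charcoal-stripped serum · Signal – automated 10x imaging of fixed Hoechst-stained cells · Also added – dexamethasone agonist, 1.0 µM final, for 30 min · Incubation – induction 48 h, compound 1 h, agonist 30 min · Read-out – GR-EGFP nuclear translocation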
bCat KO growth: beta-catenin-lacking colon tumor cell growth suppression; HCT116 beta-catenin knockout viability, CellTiter-Glo, 60 h; active compounds read low; viability, % at 10 µM; hit rate 1.5% among 140,000;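 active = viability at or under a set limit, the compound median less 4 SD, cut at about 6% in these data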;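 note: 0% = Hyamine 1622 control at 20 µM and 100% = untreated cell control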
Autophagy mod: modulators of autophagy | MEF GFP-LC3 puncta imaging; test concentration mostly 10 µM | calls only at 10 µM (by protocol) | hit rate 0.98% among 190,000;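 active = percentage of spot-positive cells more than 3 SD above its plate mean, without a fluorescence outlier flag or 80% toxicity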;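 note: spot-positive cell cutoff set from DMSO-treated cells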
sdo1 growth: compounds rescuing growth of sdo1-depleted yeast, bone marrow failure model; S. cerevisiae sdo1-depleted JHY4D growth rescue, OD600 30 h; active compounds read high; pdr5 snq2 efflux-pump mutant strain; z-score at 10 µM; hit rate 0.21% among 140,000; AID 817;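 active = z-score above 3 at both the 24 hr and the 30 hr optical density reads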;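 note: z-score against mean and SD of all compound wells on the same plate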
PTEN del growth: suppresses growth of cells with PTEN deletion; HCT116 PTEN-null viability, CellTiter-Glo, 60 h; active compounds read low; viability, % at 10 µM; hit rate 1.2% among 140,000; AID 827;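 active = viability at or below a set limit, 4 SD under the median of all tested compounds, cut at about 3.7% in these data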;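 note: PTEN knockout HCT116 line with beta catenin targeted HCT116 as companion control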
The depositor's hits bear a star; i = inactive; ? = inconclusive; . = no result shown; + = active, no number. Hits are enriched below; roughly 2.2% of the tested compounds scored in any of these assays.

SMILES	Dynein cargo inh	bCat KO growth	Autophagy mod	sdo1 growth	PTEN del growth
CCn1cc(C2=NOC(C(=O)Nc3cc(OC)c(Cl)cc3OC)C2)c(C)n1 (centres undefined)	-0.55	96	i	0.12	93
O=C(O)CCCn1c(O)c(C=C2N=c3ccccc3=N2)sc1=S	0.089	.	.	.	.
CCc1ccc(-c2nc(CN3CCCC(C(=O)NCCc4ccc(OC)c(OC)c4)C3)c(C)o2)cc1 (centres undefined)	-0.44	1.9*	i	-2	3.0*
CCOC(=O)C(C)Oc1ccsc1C(=O)OC (centres undefined)	-0.36	97	i	1.5	92
Cn1c(=O)c2c(nc(SCCCC#N)n2Cc2c(F)cccc2Cl)n(C)c1=O	-1.1	85	.	0.55	84
COc1cc(/C=C(\C#N)c2ccccn2)ccc1OCC(=O)Nc1ccc(Br)cc1	-0.71	5.4*	i	0.13	5
CC1CCN(c2c(NCc3ccc(C(=O)N(C)C4CCCCC4)cc3)c(=O)c2=O)CC1	0.77	.	.	.	.
OCc1ccc(O)c2ncccc12	-0.8	4.3*	i	-0.67	5
CCCCN1C[C@H](O)[C@@H](O)[C@H](O)[C@H]1CO	0.85	1.0*	i	-0.69	1.2*
CCc1nnc(NC(=O)c2cc(S(=O)(=O)N3CCCCC3)ccc2N2CCOCC2)s1	0.4	.	+	.	.
CCCc1cc(=O)[nH]c(SCC(=O)N(C)CC(=O)Nc2ccccc2CC)n1	0.097	91	i	-0.92	95
O=C1C(Cl)=C(Nc2ccccc2)C(=O)c2ccccc21	-0.77	1.1*	i	-0.13	1.0*
CCC(C(=O)NCc1ccco1)N(C(=O)CNS(=O)(=O)c1ccccc1)c1ccccc1C (centres undefined)	0.43	.	i	.	.
O=C(O)CCn1cc(C2CC(c3ccccc3)=NN2c2ccccc2)c(-c2ccccc2)n1 (centres undefined)	1.2	.	i	.	.
O=C(COc1ccc(/C=N/NC(=O)c2cc3ccccc3o2)cc1Cl)Nc1ccccc1	-0.09	2.8*	i	-2.7	1.5*
COc1ccc(CCCC(=O)Nc2ccccc2F)cc1	2.4	93	i	-0.31	96
CCOC(=O)c1c(C2COc3ccccc3O2)csc1NC(=O)c1ccccc1 (centres undefined)	0.11	0.8*	i	0.1	0.5*
Cc1cccc(Cn2cc(/C=C/[N+](=O)[O-])c3ccccc32)c1	-1.2	3.2*	i	-1.8	3.0*
CCOc1cc(CNCCN2CCOCC2)ccc1OCc1ccccc1Cl	-0.2	.	i	.	.
O=C1N/C(=C/c2ccc(N3CCCC3)cc2)C(=O)N1c1ccccc1	1.5	83	+	-0.77	85
CCOc1ccc(OCc2cccc(C(=O)Nc3ccc(CN4CCCCC4)cc3)c2)cc1	-0.37	1.5*	i	-0.36	1.9*
Cc1onc(-c2ccccc2)c1-c1nc2ccccc2c(=O)o1	-0.2	98	i	-1.5	96
Nc1cc(=O)nc(SCC(=O)Nc2ccccc2Cl)n1-c1ccccc1	-0.29	.	i	.	.
COc1cccc(/C=N/Nc2cc(-n3nc(C)cc3-c3ccccc3)ncn2)c1O	0.11	3.8*	i	-1	3.5*
Cc1cccc2cc(CN(Cc3ccco3)S(=O)(=O)c3ccc4c(c3)OCCO4)c(=O)[nH]c12	-0.046	76	+	-1.7	68
SMILES	Dynein cargo inh	bCat KO growth	Autophagy mod	sdo1 growth	PTEN del growth
O=C(Nc1ncccc1Cl)C(Sc1ccccc1)c1ccccc1 (centres undefined)	0.053	92	i	-0.62	91
CCC(CC)C1=NN2C(=N)/C(=C\c3cc(C)n(-c4cccc(C)c4)c3C)C(=O)N=C2S1	-0.12	98	+	-1	95
O=C(COC(=O)c1c2c(nc3ccccc13)CCN(Cc1ccccc1)C2)Nc1c(F)cccc1F	1.3	37	?	-0.09	32
O=C(Nc1ccc2ccccc2c1)N1CCCN(CCOc2ccccc2)CC1	-0.67	.	.	.	.
O=C(c1ccc2c(c1)OCO2)N1CCC2(CC1)Oc1ccc(Cl)cc1C(=O)C21CC(c2ccc(Cl)cc2)=NO1 (centres undefined)	-1.6	.	.	.	.
CSc1nc(-c2ccc(C)cc2)nc(C(Cl)Cl)n1	-0.28	1.1*	i	3	1.1*
COc1ccc(Nc2ncccc2C(=O)Nc2ccccc2)cc1	0.2	100	+	-0.51	80
Cc1nc(Nc2cccc(C(F)(F)F)c2)nc2c1C(=O)CC(C)C2 (centres undefined)	1	59	+	-0.28	38
COc1cc(OC)cc(-n2nnnc2SCC(=O)Nc2ccc(C(C)=O)cc2)c1	-0.72	79	+	0.03	81
O=S(=O)(c1ccc(S(=O)(=O)N2CCCC2)cc1)N1CCCCCC1	-0.62	95	i	0.96	99
COc1ccc(-c2c(C#N)c(SCC(=O)c3cc4ccccc4oc3=O)nc(C)c2C(=O)Nc2ccccc2)cc1	-0.42	3.2*	i	0.11	4
Cc1cc(NS(=O)(=O)c2ccccc2)c(C)c(Cl)c1O	.	2.3*	.	-0.53	2.2*
COc1ccc(-c2coc3c(CN4CCCCC4)c(O)c(CN4CCCCC4)c(O)c3c2=O)cc1	0.11	1.4*	i	0.2	1.6*
COC(=O)c1ccccc1NC(=O)c1cccs1	-0.42	92	i	-0.1	94
O=C(NCC1CCCO1)C(c1ccncc1)N(Cc1ccc(F)cc1)C(=O)CN1C(=O)c2ccccc2S1(=O)=O (centres undefined)	-0.85	83	i	0.44	86
Cc1cc(CNC(=O)Cc2ccccc2)c2ccccc2n1	-0.76	.	+	.	.
CCCOc1ccc(CN(CCC#N)C(=S)NC(=O)c2ccccc2)cc1	-0.32	26	i	-0.77	22
CC(C)N(C(=O)C[n+]1ccc(/C=N/O)cc1)C(C)C	0.65	107	i	1.9	99
Cc1ccc(SCCC(=O)NCC2CCCO2)cc1 (centres undefined)	-0.13	82	i	-0.39	80
COc1ccc2c3c(c(=O)oc2c1OCC(=O)O)CCCC3	0.91	95	i	0.88	109
Cc1ccccc1NC(=O)/C=C/c1ccc([N+](=O)[O-])s1	1.9	2.0*	+	-1.5	1.4*
O=C(O)COc1ccc2occ(C(=O)c3ccccc3)c2c1	0.79	102	i	0.12	113
S=C(Nc1ccccc1Cl)NC1CC2CCCC(C1)N2C1CC1 (centres undefined)	-0.36	.	i	.	.
CCOC(=O)c1ccc(NC(=O)COC(=O)c2cccc(Oc3ccccc3)c2)cc1	0.28	92	i	0.15	95
O=C(Nc1ccccc1)Nc1cc(Cl)cc(Cl)c1	1.5	2.0*	i	-1.9	2.2*
SMILES	Dynein cargo inh	bCat KO growth	Autophagy mod	sdo1 growth	PTEN del growth
O=C(OCCN1C(=O)c2ccccc2C1=O)c1cc(S(=O)(=O)N2CCOCC2)ccc1Cl	1	89	i	-1.2	107
Cc1cc(C)n2nc(C(=O)OCCOc3cccc(Br)c3)nc2n1	-1.1	104	i	1.8	114
Cc1cc(C)n(-c2ccc3cccc(NS(C)(=O)=O)c3n2)n1	-0.57	3.6*	i	-0.62	5
Cc1ccc2oc(-c3cccc(NC(=O)Cn4cnc5c(=O)n(C)c(=O)n(C)c54)c3)nc2c1	-1.2	.	i	.	.
CCOc1c(OC)ccc2c3c(c(=O)oc12)CCCC3	0.043	0.5*	i	-0.82	1.1*
O=C(Nc1ccc(N2CCOCC2)cc1)c1ccc([N+](=O)[O-])cc1	0.46	.	i	.	.
O=C(Nc1ccn(Cc2ccccc2F)n1)c1ccc(COc2ccccc2Cl)cc1	-0.11	5.9*	i	-0.5	17
CCCCn1c(Oc2ccc(C(=O)OC)cc2)nc2c1c(=O)n(C)c(=O)n2C	1.1	89	+	0.36	89

Source: PubChem
